Laboratory results from ChEMBL document CHEMBL1687709 (Antimicrob Agents Chemother, 2008).

How the values were obtained:
Assay type in all cases: ADME, organism-based
[1] = Cmax in HIV-infected patient at 480 mg/m2, po administered every 12 hrs for 6 weeks co-administered with 120 mg/m2 of ritonavir and saquinavir; parameters: route oral; settings: human, in vivo
Method in brief: (§1)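 Step 2 SQV 750 mg/m2 q12h was added by week 4 when LPV IQ was <15. A second 12-h intensive PK study ran after 2 weeks of SQV plus LPV/r (week 6), with plasma predose and at 1, 2, 3, 6 and 12 h. HPLC-UV at 212 nm (LPV 0.100–40, SQV 0.050–20 μg/ml). Noncompartmental AUC, Cmax, Tmax and C12h.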

[2] = Plasma concentration in HIV-infected patient at 480 mg/m2, po administered every 12 hrs for 6 weeks co-administered with 120 mg/m2 of ritonavir and saquinavir measured 12 hrs after last dose; settings: human; method in brief: as §1
[3] = Tmax in HIV-infected patient at 480 mg/m2, po administered every 12 hrs for 6 weeks co-administered with 120 mg/m2 of ritonavir and saquinavir; settings: human, in vivo; method in brief: as §1
[4] = AUC in HIV-infected patient at 480 mg/m2, po administered every 12 hrs for 6 weeks co-administered with 120 mg/m2 of ritonavir and saquinavir; settings: human, plasma; method in brief: as §1
[5] = Tmax in HIV-infected patient at 400 mg/m2, po administered every 12 hrs for 2 weeks co-administered with 120 mg/m2 of ritonavir; settings: human, in vivo, in the assay text read “100 mg/m2 of ritonavir” for “120 mg/m2 of ritonavir”
Method in brief: (§2)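 Treatment-experienced HIV-infected children and adolescents. Without NNRTI: LPV/r 400/100 mg/m2 q12h. With NNRTI: 480/120 mg/m2 q12h. Given as gel capsule or liquid. After 2 weeks, a 12-h intensive PK study followed an observed dose, no standardized meal. Plasma (EDTA) was drawn predose and at 1, 2, 3, 6 and 12 h. LPV was measured by HPLC-UV at 212 nm (range 0.100–40 μg/ml). Noncompartmental AUC, Cmax, Tmax, C12h and CL/F.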

[6] = Plasma concentration in HIV-infected patient at 400 mg/m2, po administered every 12 hrs for 2 weeks co-administered with 120 mg/m2 of ritonavir measured 12 hrs after last dose; settings: human, in the assay text read “100 mg/m2 of ritonavir” for “120 mg/m2 of ritonavir”; method in brief: as §2
[7] = Clearance in HIV-infected patient at 400 mg/m2, po administered every 12 hrs for 2 weeks co-administered with 120 mg/m2 of ritonavir; settings: human, in vivo, in the assay text read “100 mg/m2 of ritonavir” for “120 mg/m2 of ritonavir”; method in brief: as §2
[8] = AUC in HIV-infected patient at 400 mg/m2, po administered every 12 hrs for 2 weeks co-administered with 120 mg/m2 of ritonavir; settings: human, plasma, in the assay text read “100 mg/m2 of ritonavir” for “120 mg/m2 of ritonavir”; method in brief: as §2
[9] = Cmax in HIV-infected patient at 400 mg/m2, po administered every 12 hrs for 2 weeks co-administered with 120 mg/m2 of ritonavir; parameters: route oral; settings: human, in vivo, in the assay text read “100 mg/m2 of ritonavir” for “120 mg/m2 of ritonavir”; method in brief: as §2

Row | Cmax [1] [ng/mL] | concentration at 12 h [2] [ng/mL] | Tmax [3] [h] | AUC [4] [ng·h/mL] | Tmax [5] [h] | concentration at 12 h [6] [ng/mL] | CL/F [7] [mL/min] | AUC [8] [ng·h/mL] | Cmax [9] [ng/mL] | Compound
1 | 3600 | 1820 | 3 | 33700 |  |  |  |  |  | CC(C)(C)NC(=O)[C@@H]1C[C@@H]2CCCC[C@@H]2CN1C[C@@H](O)[C@H](Cc1ccccc1)NC(=O)[C@H](CC(N)=O)NC(=O)c1ccc2ccccc2n1
2 |  |  |  |  | 3 | 8800 | 43 | 157000 | 17200 | Cc1cccc(C)c1OCC(=O)N[C@@H](Cc1ccccc1)[C@@H](O)C[C@H](Cc1ccccc1)NC(=O)[C@H](C(C)C)N1CCCNC1=O [LOPINAVIR]
